{"source": "paper PMC3924769", "about": "(Cell metabolism, 2014)", "key": {"[1]": {"molecular_target": "T1, DAF-12 (Caenorhabditis elegans, UniProt G5EFF5)", "T1 sequence (G5EFF5 1-753)": "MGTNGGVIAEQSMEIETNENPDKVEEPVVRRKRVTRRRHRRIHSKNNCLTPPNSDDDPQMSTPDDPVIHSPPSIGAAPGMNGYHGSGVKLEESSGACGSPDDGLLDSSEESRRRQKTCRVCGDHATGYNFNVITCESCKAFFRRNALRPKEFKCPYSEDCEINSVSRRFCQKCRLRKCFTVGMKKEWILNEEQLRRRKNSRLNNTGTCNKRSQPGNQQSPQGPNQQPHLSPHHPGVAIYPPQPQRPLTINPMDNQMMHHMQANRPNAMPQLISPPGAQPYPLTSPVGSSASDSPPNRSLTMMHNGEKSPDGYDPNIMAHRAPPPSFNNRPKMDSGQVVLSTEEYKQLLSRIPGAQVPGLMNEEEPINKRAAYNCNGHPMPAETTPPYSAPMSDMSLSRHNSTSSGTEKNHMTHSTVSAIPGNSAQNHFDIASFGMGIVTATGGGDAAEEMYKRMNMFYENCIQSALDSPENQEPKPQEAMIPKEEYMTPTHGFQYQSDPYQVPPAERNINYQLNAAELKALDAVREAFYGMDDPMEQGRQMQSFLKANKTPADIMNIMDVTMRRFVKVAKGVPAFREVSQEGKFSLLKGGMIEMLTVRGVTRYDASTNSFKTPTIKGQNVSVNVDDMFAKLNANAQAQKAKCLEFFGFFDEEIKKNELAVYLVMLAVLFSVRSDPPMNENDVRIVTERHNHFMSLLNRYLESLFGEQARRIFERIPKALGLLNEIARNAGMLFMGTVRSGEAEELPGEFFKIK", "assay": "Luciferase assay for DAF-12 transcriptional activation in HEK-293T cells", "assay_type": "cell-based, C. elegans", "conditions": "1 nM – 3125 nM tested", "outline": "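HEK-293T cells were calcium-phosphate co-transfected with full-length DAF-12, a mir84p-luciferase reporter, GFP and β-galactosidase vectors. Ethanol solutions of test compound (1–3125 nM), or ethanol alone, were added 8 h post-transfection. Luciferase and β-galactosidase activities were read 16 h after addition. A reference dafachronic acid at 100 nM was the positive control. Triplicates, mean ±SD.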"}, "[2]": {"test_system": "daf-9(dh6) worms", "assay": "daf-9", "assay_type": "in vivo, C. elegans", "conditions": "27 °C; for daf-9(dh6) dauer rescue activity (in vivo), in words: 0.1 nM – 500 nM tested", "outline": "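Test compound in ethanol (0.1–500 nM final, calculated over the agar volume) or ethanol alone was mixed with concentrated E. coli OP50 and plated on cholesterol-free NGM agar. About 100 daf-9(dh6) eggs from a 4–8 h egg lay were added per plate and scored for dauer arrest versus development after 60 h at 27 °C. A reference dafachronic acid at 100 nM was the positive control. Two replicates, mean ±SD.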"}, "[3]": {"molecular_target": "T1, DAF-12", "assay": "Alphascreen assay for ligand-dependent recruitment of SRC1-4 peptide by DAF-12", "assay_type": "biochemical, C. elegans", "conditions": "read-out: EC50, recruitment of SRC1-4 peptide by DAF-12", "outline": "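Test compound binding to DAF-12 was measured by AlphaScreen as ligand-dependent recruitment of the SRC1-4 peptide, which carries the SRC-1 NR-box motif. Signal was expressed as fold activation over an ethanol control and reported as mean ±SEM.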"}, "[4]": {"test_system": "glp-1;daf-36 double mutant worms", "assay": "Lifespan of germline-deficient glp-1", "assay_type": "in vivo, C. elegans", "conditions": "100 nM, glp-1;daf-36 worms"}}, "data": [{"smiles": "C[C@H](CCC[C@H](C)C(=O)O)[C@H]1CC[C@H]2C3=CCC4C[C@H](O)CC[C@]4(C)[C@H]3CC[C@]12C", "note": "(stereo partly drawn) [3α-OH-Δ^7-DA, (25S)-3α-hydroxy cholest-7-enoic acid]", "values": [{"measurement": "DAF-12 activation in luciferase assay (in vitro), in words", "setting": "[1]", "value": "active"}, {"measurement": "daf-9(dh6) dauer rescue activity (in vivo), in words", "setting": "[2]", "value": "active"}, {"measurement": "EC50", "setting": "[3]", "value": 200, "unit": "nM"}]}, {"smiles": "CC(CCCC(C)C1CCC2C3=CCC4CC(O)CCC4(C)C3CCC21C)C(=O)O", "note": "(stereo not drawn) [3β-OH-Δ^7-DA]", "values": [{"measurement": "DAF-12 activation in luciferase assay (in vitro), in words", "setting": "[1]", "value": "did not activate DAF-12 in mammalian cells at any tested concentration"}]}, {"smiles": "C[C@H](CCC[C@H](C)C(=O)O)[C@H]1CC[C@H]2[C@@H]3CCC4CC(=O)CC[C@]4(C)[C@H]3CC[C@]12C", "note": "(stereo partly drawn) [Δ^0-DA, (25S)-3-keto-cholestanoic acid]", "values": [{"measurement": "DAF-12 activation in luciferase assay (in vitro), in words", "setting": "[1]", "value": "active"}, {"measurement": "daf-9(dh6) dauer rescue activity (in vivo), in words", "setting": "[2]", "value": "active"}]}, {"smiles": "CC(CCC[C@@H](C)[C@H]1CC[C@H]2C3=CCC4CC(=O)C=C[C@]4(C)[C@H]3CC[C@]12C)C(=O)O", "note": "(some centres unmarked) [Δ^1,7-DA, 3-oxocholesta-1,7-dienoic acid]", "values": [{"measurement": "EC50", "setting": "[2]; read-out: EC50, daf-9(dh6) dauer rescue, plate based assay, synthetic compound", "value": 2, "unit": "nM"}, {"measurement": "Restoration of glp-1-dependent lifespan extension", "setting": "[4]", "value": "fully restore glp-1-dependent lifespan extension"}, {"measurement": "EC50", "setting": "[3]", "value": 15, "unit": "nM"}]}, {"smiles": "C[C@H](CCC[C@H](C)C(=O)O)[C@H]1CC[C@H]2C3=CC[C@H]4CC(=O)CC[C@]4(C)[C@H]3CC[C@]12C", "note": "[Δ^7-DA, Δ^7-dafachronic acid, reference compound]", "values": [{"measurement": "Restoration of glp-1-dependent lifespan extension", "setting": "[4]", "value": "fully restore glp-1-dependent lifespan extension"}, {"measurement": "EC50", "setting": "[3]", "value": 8, "unit": "nM"}]}]}
